Bioassay records: PubChem, several laboratories
MT stabilize HCS = microtubule stabilizers in HeLa cells, primary screen, imaging, high-content imaging; HeLa tubulin immunostaining HCS, 24 h; share of cells brighter than vehicle mean+2SD; % tubulin-high responders, % at 10 µM; 0.83% of 200,000 active;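 active means plate Z-score above 3 for both tubulin-high and condensed-nucleus cell shares, with cell loss under 80%, at 10 µM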;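 further: anti alpha tubulin signal scored within the nucleus-defined area of each cell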
APP transl inh = inhibitors of APP translation via 5'UTR reporter, primary screen, APP 5'UTR luciferase, SH-SY5Y cells | AID 1285, 2008 | 0.82% of 190,000 active | SH-SY5Y APP 5'UTR-luciferase reporter, luminescence | inhibition, % at 2 µM;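 active means inhibition above a set limit, derived from the sample mean plus 3 SD, cut at about 45% in these data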
Ba/F3 V617F tox = reduced viability of JAK2V617F-dependent Ba/F3 cells, primary screen, JAK2V617F inhibitor project, cell-based, Ba/F3 EpoR-JAK2V617F, luminescence. inhibition, % at 5.6 µM. 1.1% of 220,000 active. ATP luminescence;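 active means inhibition above the campaign mean plus 3 SD over all tested compounds, cut at about 24% in these data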;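 further: cytokine-independent growth of Ba/F3 cells driven by EpoR plus mutant JAK2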
BaF3 tox = parental Ba/F3 cell viability inhibition, counter-screen for JAK2V617F inhibitor project, murine pro-B, CellTiter-Glo luminescence; CellTiter-Glo ATP luminescence; inhibition, % at 5.6 µM; 1.1% of 220,000 active;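 active means inhibition above a per-campaign cutoff, the mean inhibition of all tested compounds plus 3 SD, cut at about 27% in these data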
Lmaj promast = Leishmania major promastigote growth inhibition, primary screen; inhibition, % at 10 µM; Leishmania major promastigotes, resazurin fluorescence viability; 9% of 200,000 active; AID 1063, 2008; in the data active means inhibition above about 50%;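 further: promastigotes grown with compound for 44 hours at 28 °C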
bCat nuc transl = modulators of beta-catenin nuclear translocation, primary screen, imaging, HeLa cells, immunofluorescence, high-content | nuclear translocation activity, % at 5 µM | 0.3% of 190,000 active;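 active means nuclear translocation activity above 50% at 5 µM, with a well cell count of 50 or more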;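 further: per-cell ratio of nuclear to cytoplasmic median beta-catenin stain intensity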
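Test system: human HeLa cell line; Doses: 5 µM primary, 0.02–20 µM confirmation; Incubation: 24 h compound exposure, 37°C; Detection: beta-catenin immunofluorescence imaging with DAPI; Read-out: beta-catenin nuclear/cytoplasmic ratio, % activation.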
Large screens that a line does not name were inactive. Only some compounds are listed: those with a hit (about 9.6% of all), similar ones and a draw of the others.

Cc1ccc(-c2nc(NCc3ccc(F)cc3)n(S(C)(=O)=O)n2)cc1	none
COc1ccc(NC(=S)N(CCc2c(C)[nH]c3ccc(C)cc23)Cc2cccnc2)cc1	Lmaj promast 100
CCOc1ccc(NC(=S)N(CCc2c(C)[nH]c3ccccc23)Cc2cccnc2)cc1	Lmaj promast 100
N=c1n(CC(=O)c2ccc([N+](=O)[O-])cc2)c2ccccc2n1Cc1ccccc1	Lmaj promast 99.3
CN(C)c1ccc(C(CNC(=O)c2ccccc2Br)c2c[nH]c3ccccc23)cc1 (configuration not stated)	Lmaj promast 94
O=[N+]([O-])c1cc2c(cc1/C=N/Nc1nc(N3CCCC3)nc(N3CCCC3)n1)OCO2	Lmaj promast 76 (no result: bCat nuc transl)
CN(C)CCNC(=O)C(=O)NCC1OCCN1S(=O)(=O)c1ccc2c(c1)OCCO2 (configuration not stated)	none (no result: MT stabilize HCS, APP transl inh, Lmaj promast)
COC(=O)CCCC1=CC2=C(c3ccccc3)C(=O)C(C)(OC(=O)C3CCCC3)C(=O)C2=CN1CCc1c[nH]c2ccccc12 (configuration not stated)	none (no result: MT stabilize HCS, APP transl inh, Ba/F3 V617F tox, BaF3 tox, Lmaj promast)
Cc1cccc2cc(C3CC(c4ccco4)=NN3C(=O)CCC(=O)O)c(Cl)nc12 (configuration not stated)	none
CC(C)CNC(=O)COC(=O)CCC(=O)c1cccs1	none
COC(=O)CNC(=O)c1cc(-c2ccncc2)nc2c(C)c(Cl)ccc12	none
NCCCCCc1nnc(SCc2ccc(Cl)cc2Cl)o1	Lmaj promast 100
COc1ccccc1OCC(=O)Nc1ccc(-c2nnc(-c3ccco3)o2)cc1	none
CCN(CC)C(=O)CSc1nc2[nH]ncc2c(=O)[nH]1	none
CSc1nc(-c2ccc(C)cc2)[nH]c1S(=O)(=O)c1ccccc1	Lmaj promast 56
COc1ccc(C2CC3(CC(C)(C)NC(SC)=N3)Oc3cc(O)cc(C)c32)cc1 (configuration not stated)	none
CCOC(=O)c1cnc2c(Cl)cc(Cl)cc2c1NCCOCCO	Lmaj promast 96
Cc1ccc(S(=O)(=O)N(C)C)cc1NC(=O)c1c(-c2c(F)cccc2Cl)noc1C	none (no result: MT stabilize HCS, APP transl inh, Lmaj promast)
CC(C)N1C(=O)/C(=C\c2nc3ccccc3c(=O)n2-c2ccccc2)c2ccccc21	Lmaj promast 99.4
O=C(Nc1ccccc1C(F)(F)F)N1CCN(c2ccccn2)CC1	BaF3 tox 89.3
CC1Cc2ccccc2N1C(=O)c1cnc2ccccn2c1=O (configuration not stated)	none (no result: bCat nuc transl)
COCc1cc(=O)[nH]c(Nc2nc3ccccc3o2)n1	Lmaj promast 99
COc1ccc(O)c(CNn2c(-c3ccc(Br)cc3)nc3ccccc3c2=O)c1	none
Cc1cc(C)nc(-n2nc(C)c(Sc3ccc(F)cc3)c2N)n1	Lmaj promast 97.0
COc1cc(C(=O)NNC(=S)NC(=O)c2ccc3c(c2)OCO3)cc(OC)c1OC	none (no result: MT stabilize HCS, APP transl inh, Lmaj promast)
c1ccc(C[n+]2cccc3c4ccccc4ccc32)cc1	Ba/F3 V617F tox 97, BaF3 tox 79, Lmaj promast 97
CCN1CCCC1CNCc1cccc(OC)c1OCc1ccccc1F (configuration not stated)	Lmaj promast 100
CCCCNC(=O)N1c2ccccc2CC1C (configuration not stated)	none
CCN(CC)S(=O)(=O)c1ccc(Cl)c(NC(=O)COc2ccc3c(C)cc(=O)oc3c2)c1	none
O=C(CCN1CCCCC1)NNC(=S)NC(=O)c1ccc(Br)cc1	Lmaj promast 75
O=c1cc(/N=C/c2coc3c(ccc4ccccc43)c2=O)[nH]c(=S)[nH]1	Lmaj promast 51.4
CCN1C(=O)/C(=C2\SC(=S)N(NC(=O)c3ccccc3O)C2=O)c2ccccc21	none (no result: MT stabilize HCS, APP transl inh, Lmaj promast)
CN(C)/C=C/C(=O)c1c(F)cccc1F	none (no result: MT stabilize HCS, APP transl inh, Lmaj promast)
CCOc1ccc(/C(CC)=N/NC(=O)C2(C)CC2(Br)Br)cc1 (configuration not stated)	Lmaj promast 58.0
CCCOC(=O)C[N+](C)(C)CCOC1CC2CCC1(C)C2(C)C (configuration not stated)	Ba/F3 V617F tox 30, BaF3 tox 46 (no result: MT stabilize HCS, APP transl inh, Lmaj promast)
CCOC(=O)N1CCC(N2CCCC(CO)(Cc3cccc(OC)c3)C2)CC1 (configuration not stated)	Lmaj promast 87
CCOC(=O)CN(C(=O)CSc1nnc2c(n1)[nH]c1ccc(OC)cc12)c1ccc(F)cc1	Lmaj promast 90
Cc1ccnc2ccc(-c3nc4ccccc4o3)cc12	none
Cc1c(CN(C)C)c2c(n1C)C(=O)c1ccc(Br)cc1-2	Lmaj promast 70
CCOC(=O)c1ccc(NC(=S)NC(=O)COc2ccccc2)cc1	none
Cc1ccc(Nc2nc3ccccc3[nH]2)nc1	Lmaj promast 100.5
O=S(=O)(c1ccc(Cl)cc1)N1CCC(N2CCCCCC2)CC1	Lmaj promast 97
O=S(N1CCc2ccccc21)C12CC3CC(CC(C3)C1)C2 (configuration not stated)	none
O=C1NC(=S)S/C1=C/c1ccc(N2CCOCC2)o1	none
NS(=O)(=O)c1ccc(CCNS(=O)(=O)c2cccc(C(=O)O)c2)cc1	none (no result: MT stabilize HCS, APP transl inh, Lmaj promast)
O=C(Nc1ccccc1-c1nc2ccccc2[nH]1)c1sc2ccccc2c1Cl	none
NC1=NC(=O)/C(=C\c2cc([N+](=O)[O-])ccc2Cl)S1	none
C(=N\Nc1ncnc2nc[nH]c12)/c1cccs1	none
Nc1ccc2oc(-c3ccccc3Cl)nc2c1	none
COc1ccc(N2CCN(CCCNC(=O)c3cc4sccc4n3C)CC2)cc1	Lmaj promast 81.3
Cc1nc(CSc2nc3[nH]ncc3c(=O)n2-c2ccccc2)cs1	none (no result: bCat nuc transl)
COc1ccc(CNCc2cccc(Oc3ccccc3)c2)cc1	Lmaj promast 87
COc1ccc(N2C3=C(CC4=C2CCCC4=O)C(=O)CCC3)cc1	none
O=C(Cn1c(=O)oc2cc(S(=O)(=O)N3CCCC3)ccc21)N1CCN(c2ccccn2)CC1	Lmaj promast 100
Cc1ccc2nc(Cl)c(/C=N/Nc3nc(C)cc(C)n3)c(=O)n2c1	Lmaj promast 57.1 (no result: bCat nuc transl)
CC(C)Oc1ccc(/C(O)=C2/C(=O)C(=O)N(CCN(C)C)C2c2ccco2)cc1 (configuration not stated)	Lmaj promast 89
Cc1ccc(S(=O)(=O)NC2(C(F)(F)F)C(=O)Nc3c2c(=O)[nH]c(=O)n3-c2ccccc2)cc1 (configuration not stated)	Lmaj promast 72.4
COc1ccc(CN2CCC(CO)(CCOc3ccccc3)CC2)c(OC)c1C	none
CCOc1ccc(-n2c(SCC(N)=O)nc3sc4c(c3c2=O)CCN(C)C4)cc1	none (no result: MT stabilize HCS, APP transl inh, Lmaj promast)
COc1ccc(C(c2nnnn2C2CCCC2)N2CCC(C)CC2)cc1 (configuration not stated)	Lmaj promast 89.7
CCCCCN(C(=O)NC(=O)Nc1ccc(C)cc1)S(=O)(=O)c1ccccc1	none (no result: bCat nuc transl)
N#CC(C#N)=C(Nc1ccc(F)cc1)SCc1cccc(Br)c1	none
CC(C)C(c1nnnn1Cc1ccco1)N1CCN(c2cccc(Cl)c2)CC1 (configuration not stated)	Lmaj promast 85
Cc1[nH]c2ccccc2c1N=Nc1cccc(C(=O)O)c1	none
Cc1ccc([N+](=O)[O-])c(OCCN2CCNCC2)c1	none
